In data set [1] the test system is Mycobacterium tuberculosis. Nature of the data set: Antimicrobial activity against Mycobacterium tuberculosis H37Rv. In kind it is functional.
Data set [2] concerns cytoplasmic LeuRS. The experiment in a line: Selectivity index, ratio of EC50 for inhibition of cytoplasmic LeuRS in HepG2 cells assessed as reduction in protein synthesis to MIC for Mycobacterium tuberculosis H37Rv. In kind it is toxicity, cell-based. The following applies: human, read-out: Selectivity Index. In outline: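 Ratio of HepG2 protein-synthesis EC50 to MIC against M. tuberculosis H37Rv.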

The target in data set [3] is T1, Leucine--tRNA ligase (Mycobacterium tuberculosis (strain ATCC 25618 / H37Rv), UniProt P9WFV1).
T1 sequence (P9WFV1 whole entry): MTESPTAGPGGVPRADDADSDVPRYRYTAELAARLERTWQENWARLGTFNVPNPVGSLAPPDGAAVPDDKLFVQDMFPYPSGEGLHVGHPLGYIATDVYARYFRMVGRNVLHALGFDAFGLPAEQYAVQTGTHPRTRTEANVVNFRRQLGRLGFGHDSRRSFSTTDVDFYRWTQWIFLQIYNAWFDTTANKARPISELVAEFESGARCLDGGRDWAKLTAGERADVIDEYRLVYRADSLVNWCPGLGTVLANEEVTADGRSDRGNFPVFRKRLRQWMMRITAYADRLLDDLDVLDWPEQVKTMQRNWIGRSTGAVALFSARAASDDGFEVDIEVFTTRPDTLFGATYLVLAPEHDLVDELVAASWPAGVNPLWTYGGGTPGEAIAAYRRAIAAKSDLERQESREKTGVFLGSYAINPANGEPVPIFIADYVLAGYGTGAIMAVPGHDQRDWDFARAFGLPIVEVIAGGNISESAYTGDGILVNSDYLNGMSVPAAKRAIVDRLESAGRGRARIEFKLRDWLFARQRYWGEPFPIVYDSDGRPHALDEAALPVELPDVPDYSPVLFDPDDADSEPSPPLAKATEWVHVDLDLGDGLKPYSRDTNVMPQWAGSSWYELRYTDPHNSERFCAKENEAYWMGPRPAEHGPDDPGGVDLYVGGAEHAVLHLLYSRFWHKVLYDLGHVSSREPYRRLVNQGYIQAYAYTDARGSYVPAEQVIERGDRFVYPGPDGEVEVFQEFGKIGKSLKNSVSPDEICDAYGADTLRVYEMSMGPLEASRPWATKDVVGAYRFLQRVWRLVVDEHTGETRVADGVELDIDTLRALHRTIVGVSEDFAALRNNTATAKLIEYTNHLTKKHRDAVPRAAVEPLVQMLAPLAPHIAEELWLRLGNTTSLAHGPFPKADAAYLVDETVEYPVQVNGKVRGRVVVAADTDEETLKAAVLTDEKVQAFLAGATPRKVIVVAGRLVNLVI
The experiment in a line: Inhibition of Mycobacterium tuberculosis H37Rv N-terminal 6His-tagged LeuRS expressed in Escherichia coli BL21(DE3) assessed as L-[14C]leucine incorporation in to Escherichia coli tRNA after 20 mins by liquid scintillation counting analysis. In outline:
(§1)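 N-terminal His6-tagged LeuRS expressed in E. coli BL21(DE3), codon-optimized. 50 mM HEPES-KOH pH 8.0, 30 mM MgCl2, 30 mM KCl, 13 μM L-[14C]leucine, 15 μM tRNA (E. coli total; brewer's yeast for human cytoplasmic enzyme), 0.02% BSA, 1 mM DTT, 30 °C. Inhibitor preincubated 20 min, started with 4 mM ATP, TCA-quenched after 7 min, filtered, scintillation counted; four-parameter logistic IC50.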

The test system of data set [4] is Mycobacterium tuberculosis. The experiment in a line: Antimicrobial activity against Mycobacterium tuberculosis H37Rv infected in C57BL/6J mouse assessed as 2 log reduction in bacterial load in lungs administered qd for 8 consecutive days starting on day 1 post infection measured 24 hrs post last dose. Type of data set: functional.
The target in data set [5] is T2, Leucine--tRNA ligase, mitochondrial (Homo sapiens, UniProt Q15031).
T2 sequence (Q15031 whole entry): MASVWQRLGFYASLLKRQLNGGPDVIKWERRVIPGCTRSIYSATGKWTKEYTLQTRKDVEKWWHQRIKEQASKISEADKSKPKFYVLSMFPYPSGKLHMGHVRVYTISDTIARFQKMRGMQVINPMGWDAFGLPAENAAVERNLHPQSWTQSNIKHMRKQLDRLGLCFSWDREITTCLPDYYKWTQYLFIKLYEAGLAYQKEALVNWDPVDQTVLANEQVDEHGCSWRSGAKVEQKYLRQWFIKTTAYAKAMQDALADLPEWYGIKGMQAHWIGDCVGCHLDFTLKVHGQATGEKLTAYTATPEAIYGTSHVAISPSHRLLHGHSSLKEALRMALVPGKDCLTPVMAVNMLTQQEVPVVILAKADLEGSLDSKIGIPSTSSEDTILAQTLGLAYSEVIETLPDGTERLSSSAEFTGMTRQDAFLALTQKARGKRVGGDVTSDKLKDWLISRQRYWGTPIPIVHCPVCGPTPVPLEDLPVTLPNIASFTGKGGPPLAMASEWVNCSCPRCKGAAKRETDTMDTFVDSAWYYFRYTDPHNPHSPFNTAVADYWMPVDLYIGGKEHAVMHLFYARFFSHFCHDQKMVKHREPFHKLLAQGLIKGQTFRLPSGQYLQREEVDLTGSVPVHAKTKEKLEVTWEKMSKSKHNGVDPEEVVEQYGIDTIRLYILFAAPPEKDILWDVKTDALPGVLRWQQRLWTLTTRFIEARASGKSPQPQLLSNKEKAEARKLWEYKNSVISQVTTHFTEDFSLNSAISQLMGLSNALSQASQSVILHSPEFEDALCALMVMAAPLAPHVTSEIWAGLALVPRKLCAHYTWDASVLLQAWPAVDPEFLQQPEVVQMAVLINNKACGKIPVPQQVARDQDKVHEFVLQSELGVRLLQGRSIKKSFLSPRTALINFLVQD
Nature of the data set: Inhibition of human N-terminal 6His-tagged mitochondrial LeuRS expressed in Escherichia coli BL21(DE3) assessed as L-[14C]leucine incorporation in to Escherichia coli tRNA after 20 mins by liquid scintillation counting analysis. In outline: as §1

Data set [6] concerns the target Leucine--tRNA ligase, cytoplasmic (Homo sapiens, UniProt Q9P2J5). Nature of the data set: Inhibition of cytoplasmic LeuRS in human HepG2 cells assessed as reduction in protein synthesis preincubated for 48 hrs followed by L-[14C]leucine addition measured after 3 hrs by liquid scintillation counting analysis. In kind it is cell-based. In outline: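 HepG2 cells in DMEM/10% FCS, 3000 cells/well, exposed to compound dilutions (0.5% DMSO final) for 48 h at 37 °C. Medium then replaced with fresh medium containing 0.5 μCi L-[14C]leucine and the same compound levels for 3 h. Cells trypsinised, precipitated in ice-cold 20% TCA, filtered, washed, scintillation counted; curve-fit EC50; mean of at least duplicates.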

In data set [7] the test system is HepG2. The experiment in a line: Cytotoxicity against human HepG2 cells assessed as reduction in cell viability after 48 hrs by CellTiter-Glo assay. The conditions noted are these: HepG2, 48 h. In kind it is cell-based. In outline:
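HepG2 cells seeded at 10 000/well in EMEM with 5% FCS and 2 mM glutamine. After 24 h, ten 1:2 serial compound dilutions (0.5% DMSO final) added in duplicate for 48 h. Read-out by CellTiter-Glo luminescence per table footnote; the method text also describes resazurin fluorescence (ex 515/em 590 nm). Sigmoidal variable-slope fit.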

≈ marks a conversion by molar mass, not a printed value.

Leucine--tRNA ligase, cytoplasmic, sequence (Q9P2J5 whole entry): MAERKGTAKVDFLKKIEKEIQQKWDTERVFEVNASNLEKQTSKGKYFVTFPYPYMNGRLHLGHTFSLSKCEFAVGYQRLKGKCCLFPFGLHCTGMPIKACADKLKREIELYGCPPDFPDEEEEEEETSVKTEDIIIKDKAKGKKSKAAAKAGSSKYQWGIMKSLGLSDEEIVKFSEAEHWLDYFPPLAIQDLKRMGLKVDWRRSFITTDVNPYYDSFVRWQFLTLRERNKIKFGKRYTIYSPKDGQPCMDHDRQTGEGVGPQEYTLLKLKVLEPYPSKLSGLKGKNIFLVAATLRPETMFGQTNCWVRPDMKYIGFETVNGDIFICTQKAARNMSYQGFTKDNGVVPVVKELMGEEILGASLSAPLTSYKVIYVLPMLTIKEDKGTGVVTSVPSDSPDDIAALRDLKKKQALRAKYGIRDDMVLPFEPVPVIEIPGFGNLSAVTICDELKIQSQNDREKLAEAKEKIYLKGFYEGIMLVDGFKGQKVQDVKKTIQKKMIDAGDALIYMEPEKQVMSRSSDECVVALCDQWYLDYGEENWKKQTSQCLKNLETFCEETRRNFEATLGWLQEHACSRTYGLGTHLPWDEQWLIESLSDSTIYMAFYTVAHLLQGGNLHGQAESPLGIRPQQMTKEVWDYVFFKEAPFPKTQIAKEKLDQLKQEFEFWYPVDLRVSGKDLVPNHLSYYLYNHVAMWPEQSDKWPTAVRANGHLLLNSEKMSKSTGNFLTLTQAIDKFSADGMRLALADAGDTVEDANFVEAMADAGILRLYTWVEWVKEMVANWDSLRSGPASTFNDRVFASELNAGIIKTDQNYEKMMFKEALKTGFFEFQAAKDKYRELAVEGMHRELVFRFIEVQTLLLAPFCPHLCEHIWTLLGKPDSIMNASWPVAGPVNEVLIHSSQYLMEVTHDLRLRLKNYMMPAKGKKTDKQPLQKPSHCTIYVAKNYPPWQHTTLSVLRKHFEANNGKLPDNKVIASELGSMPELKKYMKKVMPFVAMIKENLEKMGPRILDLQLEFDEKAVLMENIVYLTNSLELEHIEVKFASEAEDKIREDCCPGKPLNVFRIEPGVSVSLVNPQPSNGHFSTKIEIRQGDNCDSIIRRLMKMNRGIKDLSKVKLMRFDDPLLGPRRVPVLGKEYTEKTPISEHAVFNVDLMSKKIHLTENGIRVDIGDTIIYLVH

By MIC is commonly meant the lowest concentration found to suppress growth. A word on the IC50: it is the concentration that gives 50% inhibition. Broadly, the EC50 is the concentration giving half of the maximal effect. `CCOc1ccc(Br)c2c1B(O)O[C@@H]2CN` yielded an MIC in data set [1] of 0.1 µM (≈ 0.0286 µg/mL). In addition, in data set [2], the selectivity ratio came to 305. The results for the IC50 in data set [3] and in data set [5] were 0.075 µM and more than 300 µM, respectively. The ED99 in data set [4] was less than 1 mg/kg. The EC50 is 30.5 µM in data set [6] and 47.1 µM in data set [7].
For the molecule `Cl.NC[C@H]1OB(O)c2c(OCCO)ccc(Cl)c21`, in data set [1], the MIC amounted to 0.08 µM. The selectivity ratio in data set [2] was determined as 1710. Besides, the half-maximal inhibitory concentration (IC50) in data set [3] was 0.2 µM; in data set [5], more than 300 µM. For the same molecule, the ED99 in data set [4] is 0.4 mg/kg. Moreover, the EC50 in data set [6] worked out at 137 µM; in data set [7], 381 µM.

The values above are taken from ChEMBL document CHEMBL4017537, “Discovery of a Potent and Specific M. tuberculosis Leucyl-tRNA Synthetase Inhibitor: (S)-3-(Aminomethyl)-4-chloro-7-(2-hydroxyethoxy)benzo[c][1,2]oxaborol-1(3H)-ol (GSK656)” (J Med Chem, 2017).
